SF1 activator: activates the human nuclear receptor SF-1; CHO-K1 Gal4-SF-1 LBD luciferase reporter; % increase over DMSO SF-1-specific signal; activation, % at 10 µM; 65,000 compounds, 1.9% hits; AID 522;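 active = activation above the mean activation of all tested compounds plus 3 SD, cut at about 50% in these data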
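Assay system: CHO-K1 cells co-transfected with Gal4 DBD–human SF-1 LBD, 5xGal4 luciferase reporter / Input: 4,000 cells per well / Incubation: 20 h compound exposure at 37 °C after 1 h cell settling / Detection: SteadyLite luciferase luminescence / Control set: DMSO negative control and −SF1 background wells / Replication: one test per compound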
RORa activator: activators of human nuclear receptor RORA; 65,000 compounds, 1.5% hits; activation, % at 10 µM; P35398; CHO-K1 Gal4-RORA LBD luciferase reporter, luminescence; percent increase over mock-subtracted basal signal;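 active = activation above the mean of all tested compounds plus 3 SD, cut at about 49% in these data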;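 note: 0% = DMSO-treated RORA cells and 100% = added signal equal to DMSO minus mock-transfected cells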
S1P3 agonist: S1P3 (human) receptor agonism; Q99500; S1P3 NFAT-BLA reporter cells, FRET ratio; relative to 1 µM S1P, basal subtracted; activation, % at 4.5 µM; 60,000 compounds, 0.1% hits;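 active = activation above the screen-wide mean plus 3 SD, cut at about 4.5% in these data, passing the limit was not always enough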
Target sequence (Q99500 whole entry, looked up): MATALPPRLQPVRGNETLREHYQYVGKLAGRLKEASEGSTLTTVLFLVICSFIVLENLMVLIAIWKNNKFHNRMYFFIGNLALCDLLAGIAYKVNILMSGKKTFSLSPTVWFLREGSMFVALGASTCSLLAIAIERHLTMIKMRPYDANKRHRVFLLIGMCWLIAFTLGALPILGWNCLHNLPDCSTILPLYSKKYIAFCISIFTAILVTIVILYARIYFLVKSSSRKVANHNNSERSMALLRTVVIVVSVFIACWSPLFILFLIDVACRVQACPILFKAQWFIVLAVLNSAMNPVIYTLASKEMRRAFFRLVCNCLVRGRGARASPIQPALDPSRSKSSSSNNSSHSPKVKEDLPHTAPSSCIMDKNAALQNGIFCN
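Measure – % activation relative to 1 µM S1P (100%), per plate · System – stable CHO line with human S1P3, Gα16, NFAT-BLA reporter · Timing – cells plated overnight, compound 4 h 37 °C, substrate 2 h RT · Technique – fluorescent BLA substrate, ex 405 nm, em 460/535 nm ratio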
M1 antagonist: blocks the rat M1 muscarinic receptor response to acetylcholine; B-score at 10 µM; CHO-M1 cells, Fluo-4 calcium, ACh EC80 antagonist mode; hits give low values; 64,000 compounds, 3.4% hits; AID 628;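 active = calcium fluorescence response, raw or row-and-column corrected B-score, differing from the plate sample mean either way at a set confidence level, mostly lower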
M1 agonist: activates the M1 muscarinic receptor. CHO-M1 cells, Fluo-4 calcium fluorescence, agonist mode; hits give high values. B-score at 10 µM. 64,000 compounds, 3% hits;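 active = fluorescence rise, raw or as B-score row- and column-corrected plate score, outside the 99.7% band of its plate's samples, either direction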
S1P1 ag-PAM: agonists and agonism potentiators of human S1P1 receptor; P21453; S1P1 CRE-bla cells, forskolin, beta-lactamase FRET, potentiator mode; S1P1 agonist co-added at EC20, 2 nM; 100% = saturating reference agonist, 0% = basal; activation, % at 9.5 µM; 56,000 compounds, 0.57% hits; AID 449;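 active = activation above a cutoff set at the mean activation of all tested compounds plus 3 SD, cut at about 54% in these data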;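 note: forskolin at 4 µM as EC80 and the EC20 agonist is SEW2871; 100% = SEW2871 at its EC100 plus forskolin at EC80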
M1 ag confirm: rat M1 muscarinic agonism, confirmation; shares compounds with M1 agonist; CHO-M1 cells, Fluo-4 calcium fluorescence, agonist mode; actives lie on both sides; fluorescence change (max-min) at 10 µM; 1,700 compounds, 19% hits;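 active = fluorescence change differs from the solvent-only DMSO control mean at a set confidence level in both duplicate runs; inconclusive = differs from solvent-only control mean in just one of two runs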;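 note: an EC20 dose of acetylcholine follows compound addition during the same imaging run; raw fluorescence intensity difference in instrument units with no normalization to controls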
M4 ag counter: rat M4 muscarinic agonism, M1 counter-screen. 1,700 compounds, 9% hits. CHO M4/Gqi5 cells, Fluo-4 calcium fluorescence, agonist mode; actives lie on both sides. shares compounds with M1 agonist. fluorescence change (max-min) at 10 µM;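 active = fluorescence change differing from the plate's solvent-only control wells at 99.7% confidence in both duplicates, whether higher or lower; inconclusive = differs from solvent controls in only one of two duplicates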
Active calls of the source: *. Rows were chosen to be rich in hits. Some 8.8% of all compounds tested hit in one or more screens of this group.

What do the screens show for `COC(=O)c1ccc(CSc2ncnc3c2nnn3-c2ccc(F)cc2)o1`?
SF1 activator: -4; RORa activator: -17; S1P3 agonist: 0; M1 antagonist: 0.31; M1 agonist: 0.01; S1P1 ag-PAM: -20

How did O=C(Cc1cccs1)Nc1cccc(C(=O)Nc2ccco2)c1 do in these assays?
SF1 activator: 5; RORa activator: -6; S1P3 agonist: -1; M1 antagonist: -0.43; M1 agonist: 5.5*; S1P1 ag-PAM: 13; M1 ag confirm: -4.1; M4 ag counter: inconclusive

Results for COc1cccc(C2C3CN(C)CC=C3C(C#N)=C(N)C2(C#N)C#N)c1OC (stereo not given) ?
SF1 activator: -2; RORa activator: -12; M1 antagonist: 0.42; M1 agonist: 87*; M1 ag confirm: 651*; M4 ag counter: 605*

How did Cc1ccc(C)c2[nH]c(=O)c(CCNC(=O)c3cc4ccccc4o3)cc12 do in these assays?
SF1 activator: -3; RORa activator: 4; S1P3 agonist: -1; M1 antagonist: -0.091; M1 agonist: 2.9*; S1P1 ag-PAM: 9; M1 ag confirm: inconclusive; M4 ag counter: -45

Results for CSCCC(NC(=O)c1ccccc1)C(=O)NCc1ccco1 (stereo not given) ?
SF1 activator: 4; RORa activator: -17; S1P3 agonist: 0; M1 antagonist: -2.3; M1 agonist: 0.051; S1P1 ag-PAM: -20

How did CCOC(=O)c1nnn(-c2nonc2N)c1CN1CCc2ccccc2C1 do in these assays?
SF1 activator: 3; RORa activator: 1; S1P3 agonist: 0; M1 antagonist: 0.22; M1 agonist: -2.7*; S1P1 ag-PAM: 10; M1 ag confirm: -27*; M4 ag counter: inconclusive

What do the screens show for `CCCC(=O)c1ccc(N2CCN(C(=O)c3ccccc3)CC2)c(F)c1`?
SF1 activator: 3; RORa activator: -2; S1P3 agonist: -2; M1 antagonist: -2.4; M1 agonist: 4.1*; S1P1 ag-PAM: 23; M1 ag confirm: 0.12; M4 ag counter: -42

How did CCOC(=O)C1=C(CS(=O)(=O)c2ccccc2)NC(=O)NC1c1ccccc1 (stereo not given) do in these assays?
SF1 activator: 1; RORa activator: -10; S1P3 agonist: -1; M1 antagonist: 0.21; M1 agonist: 4.3*; S1P1 ag-PAM: 14; M1 ag confirm: inconclusive; M4 ag counter: inconclusive

Results for CC(=O)c1cccc(NC(=O)c2nccnc2C(=O)O)c1 ?
SF1 activator: -10; RORa activator: -1; S1P3 agonist: 1; M1 antagonist: -0.15; M1 agonist: -0.077; S1P1 ag-PAM: 11

What do the screens show for `COc1ccccc1CNc1nc2nc(C)cc(=O)n2[nH]1`?
SF1 activator: -9; RORa activator: -8; S1P3 agonist: -1; S1P1 ag-PAM: 2

Results for O=C(NCC1CCCO1)c1ccccc1-c1nc(-c2ccccc2)no1 (stereo not given) ?
SF1 activator: 21; RORa activator: -15; S1P3 agonist: 0; M1 antagonist: 0.1; M1 agonist: 2.4*; S1P1 ag-PAM: -3; M1 ag confirm: -15; M4 ag counter: inconclusive

Results for O=C(Nc1nc2c(s1)CCCC2)c1ccc(Br)s1 ?
SF1 activator: 25; RORa activator: 9; S1P3 agonist: -1; M1 antagonist: -1.1; M1 agonist: 0.12; S1P1 ag-PAM: 15

Results for CCCNc1ncnc2nc[nH]c12 ?
SF1 activator: -3; RORa activator: -19; S1P3 agonist: -1; M1 antagonist: 0.03; M1 agonist: -0.39; S1P1 ag-PAM: 13

What do the screens show for `O=C(Nc1ccc2nc(-c3ccco3)[nH]c2c1)c1ccco1`?
SF1 activator: 6; RORa activator: 38; M1 antagonist: 0.36; M1 agonist: 0.044

How did CCc1oc(C(=O)O)cc1CN(CC)CC do in these assays?
SF1 activator: 0; RORa activator: 7; M1 antagonist: -0.37; M1 agonist: -0.33

How did COc1cccc(CNn2c(-c3cccc(C)c3)nc3ccccc3c2=O)c1O do in these assays?
SF1 activator: -11; RORa activator: -10; S1P3 agonist: -1; M1 antagonist: -1.2; M1 agonist: 8.6*; S1P1 ag-PAM: 9; M1 ag confirm: inconclusive; M4 ag counter: -43

Results for CCOC(=O)CNC(=O)CSc1ncnc2c1cnn2-c1ccc(C)cc1 ?
SF1 activator: -23; RORa activator: -14; S1P3 agonist: 0; M1 antagonist: 0.00036; M1 agonist: -2.2*; S1P1 ag-PAM: -22; M1 ag confirm: 5.3; M4 ag counter: -19

What do the screens show for `CCOC(=O)C1CCCN(c2cc(C)nc3cc(-c4ccc(F)cc4)nn23)C1` (stereo not given)?
SF1 activator: 10; RORa activator: 4; S1P3 agonist: 0; M1 antagonist: -3.8*; M1 agonist: 30*; S1P1 ag-PAM: -12; M1 ag confirm: 386*; M4 ag counter: -23

What do the screens show for `CCN1C(=O)/C(=C/N2CCc3ccccc32)SC1=S`?
SF1 activator: 31; RORa activator: 42; S1P3 agonist: -1; M1 antagonist: -1.4; M1 agonist: 87*; S1P1 ag-PAM: -6; M1 ag confirm: 528*; M4 ag counter: 491*

How did O=C(c1ccco1)N1CCN=C1SCc1ccccc1F do in these assays?
SF1 activator: -16; RORa activator: -22; S1P3 agonist: -1; M1 antagonist: 1.1; M1 agonist: -3.3*; S1P1 ag-PAM: -3; M1 ag confirm: -15; M4 ag counter: -29

What do the screens show for `Cc1ccc(P(=Nc2ccccc2)(N2CCOCC2)N2CCOCC2)o1`?
SF1 activator: 10; RORa activator: 23; S1P3 agonist: 1; M1 antagonist: -1.7; M1 agonist: 0.5; S1P1 ag-PAM: -15

How did CCOC(=O)C(CC)n1cnc2c(nnn2-c2ccc(C)cc2)c1=O (stereo not given) do in these assays?
SF1 activator: 9; RORa activator: 0; S1P3 agonist: -1; M1 antagonist: 0.53; M1 agonist: 6.4*; S1P1 ag-PAM: -14; M1 ag confirm: -22; M4 ag counter: -71*
